Measurements pooled from the literature.
Target: Mitogen-activated protein kinase kinase kinase 5 (MAP3K5, Homo sapiens, UniProt Q99683)
One construct used (Q99683 1-1374): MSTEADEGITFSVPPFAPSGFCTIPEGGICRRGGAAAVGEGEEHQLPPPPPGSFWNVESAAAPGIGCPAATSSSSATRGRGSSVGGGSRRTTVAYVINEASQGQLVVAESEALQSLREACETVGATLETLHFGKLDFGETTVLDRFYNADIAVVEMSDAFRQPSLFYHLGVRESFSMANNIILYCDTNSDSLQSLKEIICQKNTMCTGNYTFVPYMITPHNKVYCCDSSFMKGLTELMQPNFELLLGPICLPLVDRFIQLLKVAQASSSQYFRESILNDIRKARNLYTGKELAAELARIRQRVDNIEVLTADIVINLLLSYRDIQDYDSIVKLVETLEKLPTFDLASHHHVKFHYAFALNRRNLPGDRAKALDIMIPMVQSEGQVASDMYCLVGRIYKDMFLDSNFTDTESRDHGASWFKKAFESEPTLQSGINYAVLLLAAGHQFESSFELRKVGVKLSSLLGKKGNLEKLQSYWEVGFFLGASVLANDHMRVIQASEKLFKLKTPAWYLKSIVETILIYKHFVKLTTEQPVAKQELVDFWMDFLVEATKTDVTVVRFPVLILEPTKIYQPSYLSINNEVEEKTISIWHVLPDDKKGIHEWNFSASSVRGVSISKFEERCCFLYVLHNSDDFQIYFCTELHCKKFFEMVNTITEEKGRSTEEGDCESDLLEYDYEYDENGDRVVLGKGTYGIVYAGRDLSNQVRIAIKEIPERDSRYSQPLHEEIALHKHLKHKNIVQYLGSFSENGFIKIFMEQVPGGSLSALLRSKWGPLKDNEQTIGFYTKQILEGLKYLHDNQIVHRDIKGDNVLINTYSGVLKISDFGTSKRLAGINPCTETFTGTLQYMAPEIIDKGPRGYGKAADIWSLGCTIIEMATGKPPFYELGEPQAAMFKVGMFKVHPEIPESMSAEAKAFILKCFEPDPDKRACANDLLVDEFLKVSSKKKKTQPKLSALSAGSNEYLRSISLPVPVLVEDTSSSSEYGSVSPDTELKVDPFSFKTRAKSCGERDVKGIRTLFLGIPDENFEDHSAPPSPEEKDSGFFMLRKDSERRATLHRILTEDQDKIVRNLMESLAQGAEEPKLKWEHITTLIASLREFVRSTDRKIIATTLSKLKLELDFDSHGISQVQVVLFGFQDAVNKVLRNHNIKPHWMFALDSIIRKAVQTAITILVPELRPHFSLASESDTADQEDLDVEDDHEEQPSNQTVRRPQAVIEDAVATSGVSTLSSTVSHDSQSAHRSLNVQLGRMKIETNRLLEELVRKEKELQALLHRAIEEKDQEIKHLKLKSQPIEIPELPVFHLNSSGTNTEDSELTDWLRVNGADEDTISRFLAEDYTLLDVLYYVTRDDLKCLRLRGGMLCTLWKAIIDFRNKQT

Compound	test	system	conditions	quantity	value
CO[C@@H](C)c1c(Nc2ccc([C@@H](N(C)C(=O)C3CCS(=O)(=O)CC3)C(F)(F)F)cc2)cnc2cc(Cl)nn12	cell-free assay, competition with immobilised ligand	–	1 µM	remaining binding	81%
COc1cc(Cl)c(C(=O)N[C@@H](CN[C@H]2CC[C@@H](N)CC2)Cc2ccc(C#N)cc2)cc1-c1ccc(CN[C@H](C)c2ccc(C)cc2)o1	enzyme activity, inhibitor	–	1 µM	remaining activity	94%
FC(F)(F)Oc1cccc(-c2cnc3ccc(-c4ccncc4)nn23)c1	enzyme activity, inhibitor, radiometric	–	1 µM	activity vs control	88%
Cn1c2c(c3ccc(Cl)c(Cl)c31)C(C#N)C(C)(C)NC2=O (stereo not shown)	thermal stability, DSF	–	10 µM	ΔTm	2.6 °C
COc1cc(Nc2cnc(C#N)c(O[C@H](C)CN(C)C)n2)ncc1-c1cnn(C)c1	enzyme activity, inhibitor, radiometric	–	1 µM	remaining activity	95%
CCCCN(CCCC)C(=O)CN1C[C@H](c2cc(OC)c3c(c2)OCO3)[C@@H](C(=O)O)[C@@H]1CC(C)(C)CCC	cell-free assay, competition with immobilised ligand	–	1 µM	remaining binding	100%
CCN(CC)CCNC(=O)c1c(C)[nH]c(/C=C2\C(=O)Nc3ccc(F)cc32)c1C	enzyme activity, inhibitor	–	10 µM	inhibition	38%
C[S+]([O-])c1ccc(-c2nc(-c3ccncc3)c(-c3ccc(F)cc3)[nH]2)cc1 (stereo not shown)	cell-free assay	–	0.5 µM	remaining signal	107%
CCN1CCN(Cc2ccc(NC(=O)c3ccc(C)c(/C=C/c4cnc5[nH]ccc5c4OC)c3)cc2C(F)(F)F)CC1	target engagement in cells, inhibitor, chemoproteomics	A-375	5 µM	inhibition	-35.5%
CCCCNc1ncc2c(-c3ccc(F)cc3)nn(C[C@H]3CC[C@H](N)CC3)c2n1	target engagement in cells, inhibitor, chemoproteomics	–	20 mM	inhibition	-10.7%
CCN(CC)c1ccc(C2=NNC(=O)CC2C)cc1[N+](=O)[O-] (stereo not shown)	enzyme activity, inhibitor	–	10 µM	remaining activity	101%
CNC(=O)c1cc(Oc2ccc(NC(=O)Nc3ccc(Cl)c(C(F)(F)F)c3)cc2)ccn1	enzyme activity, inhibitor	–	10 µM	inhibition	9%
Cn1c2c(c3ccc(Cl)c(Cl)c31)C(C#N)C1(CCOCC1)NC2=O (stereo not shown)	thermal stability, DSF	–	10 µM	ΔTm	0.4 °C
Cn1c(=O)n(-c2ccc(C(C)(C)C#N)cc2)c2c3cc(-c4cnc5ccccc5c4)ccc3ncc21	enzyme activity, inhibitor	–	10 µM	remaining activity	106%
CC(C)CC(=O)N1CCc2nc(-c3ccc(Br)cc3)nc(N(C)Cc3ccccc3)c2C1	cell-free assay, competition with immobilised ligand	–	0.1 µM	remaining binding	91%
CC(C)(C)c1nc2c(s1)c1nc(N)ncc1c1ccc(NS(=O)(=O)c3c(F)cccc3F)c(F)c12	enzyme activity, inhibitor, radiometric	–	1 µM	remaining activity	104%
CNCc1ccc(-c2cc(-c3nc(-c4ccc(S(=O)(=O)C(C)C)cc4)cnc3N)on2)cc1	enzyme activity, inhibitor	–	2 µM	inhibition	0%
CNCc1ccccc1-c1csc([C@@H](C)Nc2nc(C)nc3cc(OC)c(OC)cc23)c1	cell-free assay, competition with immobilised ligand	–	1 µM	remaining binding	91%
COc1cccc2c(NCc3ccccc3)nc(-n3c(N)nc4ccccc43)nc12	target engagement in cells, inhibitor, chemoproteomics	–	20 mM	inhibition	-7.6%

Compound	test	system	conditions	quantity	value
CC(C)(O)[C@H]1CC[C@H](Nc2ccc3ncc(-c4cccc(C(F)(F)F)c4)n3n2)CC1	enzyme activity, inhibitor	–	1 µM	remaining activity	96.7%
O=C(Nc1cnn(-c2csc(C(=O)NC3COC3)c2)c1)Nc1c(F)cccc1Cl	enzyme activity, inhibitor	–	5 µM	remaining activity	91.1%
CC(=O)N1CCC(c2ccc(C(=O)NC3=NCCN3)cc2C(F)(F)F)CC1	cell-free assay, competition with immobilised ligand	–	1 µM	remaining binding	100%
CC1(C)NC(=O)c2[nH]c3c(Cl)c(Cl)ccc3c2C1C#N (stereo not shown)	thermal stability, DSF	–	10 µM	ΔTm	1.6 °C
Nc1ncnc2occ(-c3ccc(NC(=O)Nc4cc(C(F)(F)F)ccc4F)cc3)c12	cell-free assay, inhibitor	–	20 µM	remaining signal	7.8%
CC(C)c1ccc(NC(=O)c2cccs2)c(-c2nc3ccccc3[nH]c2=O)c1	enzyme activity, inhibitor	–	1 µM	activity vs control	107%
Cc1sc(C(=O)NC2COC2)cc1-n1cc(NC(=O)Nc2c(F)cccc2Cl)cn1	enzyme activity, inhibitor	–	10 µM	remaining activity	94%
FC(F)c1nc2ccccc2n1-c1nc(N2CCOCC2)nc(N2CCOCC2)n1	enzyme activity, inhibitor	–	10 µM	remaining activity	90%
CCN1CCN(Cc2ccc(NC(=O)c3ccc(C)c(Oc4ccnc5[nH]ccc45)c3)cc2C(F)(F)F)CC1	target engagement in cells, inhibitor, chemoproteomics	A-375	5 µM	inhibition	-27.1%
CCOc1cc(-c2nncn2C)ccc1Nc1ncc2cc(C)nc(NCC(C)(C)C)c2n1	cell-free assay, TR-FRET	–	1 µM	inhibition	≤ 15%
Cn1c2c(c3ccc(Cl)c(Cl)c31)C(C#N)C1(CCNCC1)NC2=O (racemic)	thermal stability, DSF	–	10 µM	ΔTm	0.1 °C
Cc1ccc(Nc2nccc(N(C)c3ccc4c(C)n(C)nc4c3)n2)cc1S(N)(=O)=O	enzyme activity, inhibitor	–	10 µM	inhibition	5%
CC1=C(C#N)[C@@H](c2ccc3[nH]nc(C)c3c2)C(C#N)=C(c2ccc(Cl)cc2)N1	cell-free assay, competition with immobilised ligand	–	1 µM	remaining binding	100%
Cc1cc(NC(=O)c2cccc3cc(-c4cccc5[nH]nc(N)c45)ccc23)ccc1F	enzyme activity, inhibitor	–	0.1 µM	activity vs control	109%
c1ccc(N2CCN(Cc3nc4ccccc4[nH]3)CC2)nc1	binding, competition with immobilised ligand	–	1 µM	remaining binding	93%
O=C1NC(=O)c2cc(Nc3ccc(F)cc3)c(Nc3ccc(F)cc3)cc21	cell-free assay	–	0.5 µM	remaining signal	96.6%
Cn1c2c(c3ccc(Cl)c(Cl)c31)C(C#N)C1(CCN(C(=O)OC(C)(C)C)CC1)NC2=O (racemic)	thermal stability, DSF	–	10 µM	ΔTm	0 °C
CS(=O)(=O)N1CCCC(NC(=O)[C@H](CCC2CCCCC2)NC(=O)c2ccc(CNc3ncnc4c3nnn4-c3ccccc3)cc2)C1 (stereo partly shown)	cell-free assay, competition with immobilised ligand	–	0.1 µM	remaining binding	100%
